In PubChem BioAssay AID552 (SRMLSC, 2006) one finds inhibition data, which are given here for 99 compounds.

Each structure is given as a SMILES string. Among all 20,000 compounds or so, about 10 (0.05%) were called active. Only a selection was taken, and actives are over-represented in it overall. Unmarked numbers belong to inactive results. Rule as the data show it: active = inhibition above about 40%; inactive = the rest.

The nature of this experiment: growth inhibitors of wild type E. coli, primary screen, strain BW25113 wild type, absorbance readout (AID 552).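 Also: bacteria exposed to compound for 20 hours at 37 °C.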 The note with it: OD600, at 10 µM, active compounds read high. In outline: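 Material: bacterial strain in a whole-cell growth screen; Amount: inoculum from a 1:1000 dilution of a 1.5 h subculture; Buffer or medium: LB plus kanamycin 50 µg/mL; Dosing: one dose, 10 µM final; Times: compound exposure of 20 h at 37 °C; Measured by: absorbance at 615 nm as a measure of bacterial growth.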
One may read the inhibition as the change of the read-out against control, counted positive when it falls. With `Cc1cc(Cl)ccc1N1C(=O)CC(SCCC(=O)O)C1=O` (centres undefined), the inhibition is 0.27%.

For the compound `CC(C)Cc1ccc(S(=O)(=O)N2CCN(C(=O)c3ccco3)CC2)cc1`, the inhibition is -19.7%.

`O=C(Nc1nn(Cc2ccccc2F)cc1Br)c1cccs1`: the inhibition was -14.1%.

With `Cc1ccc(C(=O)N2CCCCCC2)cc1Br`, the inhibition is -8.59%.

As to `CC(=O)NCCc1ccc(S(=O)(=O)N(C)C2CCS(=O)(=O)C2)cc1` (centres undefined), the inhibition is -15.7%.

As for `CCC(C)n1[nH]c(=O)c2c(C)cc(C)nc21` (centres undefined), the inhibition was 5.71%.

Regarding `CC1=C(C(=O)OC2CCCCC2)C(c2cccnc2)n2ncnc2N1` (centres undefined), the inhibition is -3.82%.

For the compound `COc1ccc(NC(=O)CCNC(=O)Cn2ccc3ccccc3c2=O)c(OC)c1`, the inhibition is -0.805%.

For `CC(C)(C)C(=O)CCN1C(=O)C2(OCCO2)c2ccccc21`, the inhibition is 11.1%.

Consider `Cc1cc(C(=O)Nc2c(C)n(C)n(-c3ccccc3)c2=O)cs1`, for which the inhibition is -12.7%.

As to `COCCCN1C(=O)C(=O)/C(=C(/O)c2ccc3c(c2)CC(C)O3)C1c1cccnc1` (centres undefined), the inhibition is -17.6%.

Turning to `Nc1nc(SCCOc2ccccc2)n[nH]1`, the inhibition was 6.28%.

As for `Cc1nn(CC(=O)Nc2ccc3c(c2)nc(CN2CCCCC2)n3C)c(=O)c2ccccc12`, the inhibition is 2.04%.

Regarding `O=C(c1ccccc1-c1ccccc1)N1CCOCC1`, the inhibition is -14.8%.

For `O=C(Cn1nnc(-c2ccc(CN3CCOCC3)cc2)n1)NC1CCCCC1`, the inhibition was -1.75%.

Turning to `Cc1cc(Cl)c(S(=O)(=O)NCCC(=O)O)cc1OCC(N)=O`, the inhibition was -0.81%.

In the case of `CCc1nnc(NC(=O)C2CCCN2S(=O)(=O)c2ccccc2)s1` (centres undefined), the inhibition was -21%.

Take `COc1ccccc1NC1=NC2(CCCC2)N=C(N)N1`: the inhibition is 5.8%.

Take `COC(=O)CN(c1nc(C)c(Cl)c(OC)n1)S(=O)(=O)c1ccc(C)cc1`: the inhibition is -1.76%.

For `Cc1cc(C)nc(NC(=O)C(C)N2C(=O)c3ccccc3C2=O)n1` (centres undefined), the inhibition is -17.9%.

Consider `CC(C(=O)N1CCOCC1)N1c2cccc3cccc(c23)S1(=O)=O` (centres undefined), for which the inhibition is -6.66%.

Take `Cc1ccc(-c2noc(-c3ccccc3C(=O)NCC3CCCO3)n2)cc1` (centres undefined): the inhibition was 8.67%.

For `CCOC(=O)COc1ccc(Cl)cc1C1NC(=O)NC(C)=C1C(C)=O` (centres undefined), the inhibition was -10.9%.

`CC12CCC(C(=O)N3CCN(c4ncccn4)CC3)(c3nc4ccccc4nc31)C2(C)C` (centres undefined): the inhibition is -25.6%.

In the case of `CC(c1nnc(SCC(=O)Nc2sccc2C#N)n1-c1ccc(Cl)cc1)N(C)C` (centres undefined), the inhibition is -3.98%.

`COc1ccccc1N1CCN(C(=O)c2cc(-c3ccc(Cl)c(Cl)c3)on2)CC1`: the inhibition was -2.37%.

As to `Cn1c(=O)[nH]c(=O)c2c1nc(N(CCO)Cc1ccccc1)n2Cc1ccccc1Cl`, the inhibition is -2.48%.

On to `CN(C)S(=O)(=O)c1ccc(Oc2ccc(S(=O)(=O)N(C)C)cc2)cc1`, for which the inhibition is 7.29%.

As to `CSc1cccc(NC(=O)CSc2ccccc2)c1`, the inhibition is -12.8%.

On to `COc1cccc(-c2nc(S(=O)(=O)c3ccccc3)c(N3CCOCC3)o2)c1`, for which the inhibition is 7.07%.

As to `Cc1ccc(C(=O)NCC2CCCO2)o1` (centres undefined), the inhibition was -6.23%.

With `CC1CC(C)CN(CC(=O)Nc2ccc(S(N)(=O)=O)cc2)C1` (centres undefined), the inhibition is 0.613%.

For `Cc1onc(-c2ccccc2)c1C(=O)N1CCOCC1`, the inhibition is 16.2%.

As to `Cc1nnc2sc(-c3ccco3)nn12`, the inhibition was -19.1%.

With `CSc1ccc(S(=O)(=O)Nc2cccc(F)c2)cc1`, the inhibition was -8.18%.

In the case of `O=C(COc1ccc(F)cc1)N(CC1=CCS(=O)(=O)C1)c1ccccc1`, the inhibition was -20.6%.

Take `O=S(=O)(N1CCOCC1)N1CCN(c2ccccc2F)CC1`: the inhibition is -11.7%.

`COc1ccccc1C(=O)n1nc(-c2ccccc2)nc1N`: the inhibition was -5.43%.

With `CCSc1nc2c(c(=O)[nH]1)C(c1cccnc1)C(C(=O)OC(C)C)=C(C)N2` (centres undefined), the inhibition is -1.79%.

As for `CC1Cn2c(nnc2-c2cccs2)S1` (centres undefined), the inhibition is -19.2%.

Regarding `Cc1cc(C)nc(N2C(=O)CC(Cc3ccccc3)C2=O)n1` (centres undefined), the inhibition is -9.77%.

As to `O=C(Nc1cccnc1)c1ccc2c(c1)OCO2`, the inhibition is 6.74%.

In the case of `COCCn1c(-c2ccc(OC)c(OC)c2)nc2ccccc21`, the inhibition was -1.61%.

As to `COc1ccc(C(=O)Nc2cccnc2)cc1C(=O)Nc1cccnc1`, the inhibition was 1.96%.

As to `CCOc1ccc(-c2nnn(CC(=O)N3CCN(c4ccc(F)cc4)CC3)n2)cc1OCC`, the inhibition was -5.75%.

Turning to `O=C(CCOc1ccccc1)NCc1ccccc1`, the inhibition was 14.8%.

As for `COC(=O)C(C)N(C#N)c1nc(C)nc(C)n1` (centres undefined), the inhibition is -24.9%.

Consider `CCOC(=O)c1c(N)c(C#N)nn1-c1ccccc1C(=O)OC`, for which the inhibition was -8.34%.

On to `COCCn1c(CN(Cc2ccccc2)Cc2ccccc2)nc2c1c(=O)n(C)c(=O)n2C`, for which the inhibition is 12.3%.

Regarding `CS(=O)(=O)N(CC(=O)N1CCOCC1)c1ccc2c3c(cccc13)CC2`, the inhibition was -16.3%.

Take `COc1ccc(S(=O)(=O)N2CCOCC2)cc1C(=O)Nc1nc2ccccc2s1`: the inhibition is 4.62%.

For `CC(C)c1ccc(N2CC(C(=O)Nc3nccs3)CC2=O)cc1` (centres undefined), the inhibition was 2.9%.

For `COc1cc(C2C(C#N)=C(C)NC3=C2C(=O)CC(C)(C)C3)ccc1O` (centres undefined), the inhibition was 5.23%.

Consider `CC1=C(C(=O)Nc2ccccc2)C(c2cccs2)C(C#N)=C(SCC#N)N1` (centres undefined), for which the inhibition is 7.71%.

For `COC(=O)c1cc(C(=O)OC)cc(N2C(=O)CC(N3CCN(c4ccccc4)CC3)C2=O)c1` (centres undefined), the inhibition was -20%.

For the compound `Cc1occc1C(=O)Nc1nnc(C2CCCCC2)s1`, the inhibition was 0.21%.

With `CCN1CCN(C(=O)CN(C)S(=O)(=O)c2ccc(OC)cc2)CC1`, the inhibition is -16.9%.

As to `CC(Nc1nc(N2CCCC2)nc2ccccc12)c1ccccc1` (centres undefined), the inhibition is -5.16%.

As for `Cc1cc(C(F)(F)F)nn1CC(=O)N1CCCC1`, the inhibition was 3.35%.

Turning to `CCN(Cc1nc2ccccc2c(=O)[nH]1)Cc1cc(=O)oc2cc(C)c(C)cc12`, the inhibition is -2.52%.

As to `CCCC1CC(C)(C(=O)Cn2[nH]c(=O)ccc2=O)OC1=O` (centres undefined), the inhibition is 19.6%.

`CCOC(=O)c1cc(NC(=O)SCC(=O)O)c(C)nc1C`: the inhibition was -3.26%.

For `COC(=O)c1ccc(Oc2nc(Nc3ccc(F)cc3)nc(N3CCCC3)n2)cc1`, the inhibition is -16.9%.

With `O=C(C1CCCO1)N(Cc1ccccc1)c1ccccc1` (centres undefined), the inhibition is -16.8%.

With `O=C(NCCc1ccccn1)c1ccc(COc2ccccc2)o1`, the inhibition is 15%.

Consider `CCn1c(SCC(=O)Nc2nccs2)nnc1-c1ccncc1`, for which the inhibition was -9.46%.

With `O=C1CC(c2ccccc2)CC(O)=C1C=NCCN1CCOCC1` (centres undefined), the inhibition was 0.58%.

On to `O=C(c1cccnc1NCc1ccccc1)N1CCOCC1`, for which the inhibition is 4.48%.

Regarding `COc1ccc(S(=O)(=O)N2CCCC2)c(C)c1C`, the inhibition was -7.21%.

For `CCOC(=O)CSc1nnc(CNC(=O)c2cccs2)n1-c1cc(OC)ccc1OC`, the inhibition was 6.52%.

For the compound `CCCCN(CC)CCCNC(=O)CS(=O)(=O)Cc1nc(-c2cccc(OC)c2)oc1C`, the inhibition is 4.26%.

Regarding `O=c1ccc2cc(S(=O)(=O)N3CCN(c4ccccc4)CC3)ccc2o1`, the inhibition was -12.1%.

With `O=C(CSc1nnc(-c2cccs2)n1-c1ccccc1)NCc1ccco1`, the inhibition is -20.9%.

Take `COC(=O)COc1ccc2oc(=O)cc(C)c2c1`: the inhibition was -18.5%.

Turning to `Cc1nc(C)c(C(=O)Nc2ccc(C)c(F)c2)o1`, the inhibition was -3.6%.

Regarding `Cn1nnnc1SCC(=O)N1CCN(C(c2ccccc2)c2ccccc2)CC1`, the inhibition was 4.16%.

For `CC1CCc2c(sc3c2C2=NS(=O)(=O)CCN2C=N3)C1` (centres undefined), the inhibition was 6%.

For the compound `CCCC(=O)Nc1ccc(C(=O)NCCCn2ccnc2)cc1`, the inhibition is -11.9%.

`CC(C)NS(=O)(=O)c1ccc(OCC(=O)Nc2ccc3c(c2)OCCO3)cc1`: the inhibition is -17.1%.

`CC(=O)N1C(=O)C2(Nc3ccccc3N2)c2ccccc21`: the inhibition was 7.24%.

Take `O=C(O)[C@@H]1CCCN1c1ncnc2sc3c(c12)CCC3`: the inhibition is 5%.

As for `C=CCn1c(SCc2nnc(-c3ccccc3)o2)nnc1C(O)c1ccccc1` (centres undefined), the inhibition was -17.5%.

For `CCOC(=O)c1c(C)nc(-c2ccccc2)nc1NC(=O)C(C)C`, the inhibition is -20.2%.

As for `Cn1c(=O)n(C)c2cc(C(=O)Nc3ccc4c(c3)OCO4)ccc21`, the inhibition is -11.7%.

Turning to `COC(=O)Nc1ccc(S(=O)(=O)N(C)CC(F)(F)C(F)F)cc1`, the inhibition is -3.1%.

Regarding `O=C(COc1ccccc1F)NC1CC1`, the inhibition was -9.95%.

Take `CCn1cc(NC(=O)Nc2ccc(OC)c(OC)c2)c(C(N)=O)n1`: the inhibition was -17.1%.

`COc1ccc(CCNS(=O)(=O)c2ccc(C(=O)NCc3ccco3)cc2)cc1OC`: the inhibition was 8.04%.

On to `O=C(CS(=O)(=O)Cc1ccccc1)Nc1cccnc1`, for which the inhibition is 6.45%.

Turning to `CCCCNC(=O)c1ccccc1NC(=O)c1ccccc1N(C)S(C)(=O)=O`, the inhibition was -21%.

On to `COCCCn1c(CCC(=O)O)ccc1-c1ccc(F)cc1`, for which the inhibition is -9.43%.

With `CCOC(=O)N1CCN(CC(=O)c2c(C)[nH]c3ccccc23)CC1`, the inhibition is 8.75%.

Regarding `CC(C)COC(=O)C1C2C=CC3(CN(C(C)c4ccc(Br)cc4)C(=O)C13)O2` (centres undefined), the inhibition was 15.3%.

As for `CCOC(=O)c1cnc2sccn2c1=O`, the inhibition is -15.3%.

As for `CCOC(=O)CSc1nnc(-c2ccncc2)o1`, the inhibition is -0.95%.

As to `CCOC(=O)N1CCC(O)(c2cc(C)c(C)cc2C)CC1`, the inhibition was 2.31%.

`CCOC(=O)CC1C(=O)NCCN1C(=O)COc1ccc(Br)cc1C` (centres undefined): the inhibition is -24.8%.

With `CCOC(=O)n1c(SCC(=O)N(CC)CC)nc2ccccc21`, the inhibition is -3.3%.

Regarding `CN(C)[C@@H]1C(=O)C(C(N)=O)=C(O)[C@@]2(O)C(=O)C3=C(O)c4c(O)ccc(Cl)c4[C@@H](O)[C@H]3C[C@@H]12`, the inhibition is 43.4% (active).
